Compounds with a hit are over-represented: about 3.4% of the library has one in this group of screens.
ROMK primary = modulators of human ROMK potassium channel; P48048; Tet-inducible ROMK, thallium flux fluorescence; actives lie on both sides; B-score at 10 µM; 2% of 130,000 active;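 active means signal ratio slope over the read window, or its plate-corrected B-score, at least 3 SD from the plate mean, either direction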;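 further: B-score of the F/F0 ratio slope over 7 to 12 s after thallium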
Target sequence (P48048 whole entry, looked up): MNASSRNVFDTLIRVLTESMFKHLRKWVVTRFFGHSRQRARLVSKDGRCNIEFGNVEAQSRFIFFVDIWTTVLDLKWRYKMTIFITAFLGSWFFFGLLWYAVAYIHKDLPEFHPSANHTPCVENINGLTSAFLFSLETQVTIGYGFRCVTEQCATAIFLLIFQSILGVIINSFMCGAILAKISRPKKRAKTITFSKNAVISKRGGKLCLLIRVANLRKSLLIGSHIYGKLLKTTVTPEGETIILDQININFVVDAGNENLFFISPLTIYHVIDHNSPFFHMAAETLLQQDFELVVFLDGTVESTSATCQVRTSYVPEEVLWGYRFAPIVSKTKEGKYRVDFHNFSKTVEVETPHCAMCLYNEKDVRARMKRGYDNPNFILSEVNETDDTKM
p97 ATPase inh = blocks human p97 ATPase activity. inhibition, % at 8 µM. 0.42% of 220,000 active. AID 1481. recombinant p97 ATPase, Kinase-Glo ATP luminescence, 3 h; in the data active means inhibition above about 15%;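 further: 0% = DMSO vehicle and 100% = wells lacking enzyme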
PKD1 inh = PKD1 (human) kinase inhibition | Q15139 | 0.056% of 200,000 active | inhibition, % (test concentration not listed) | PKD1 kinase fluorescence polarization assay; in the data active means inhibition above about 50%
DTT redox prof = compounds producing H2O2 with reducing agent – biochemical, NIH compound library profiling, artefact control for MLSCN library redox annotation, primary screen. activation, % at 10 µM. 0.03% of 200,000 active. DTT-dependent redox cycling H2O2, phenol red/HRP absorbance; 100% = 100 µM peroxide control, 0% = buffer;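 active means activation of at least 50% relative to the plate's high and low controls in the primary single-dose screen; inactive means activation below 50%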;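 further: compound incubated with DTT at 0.8 mM final as the reducing agent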
Mdm2 ligase inh = inhibitors of human Mdm2 E3 ubiquitin ligase | Q00987 | cell-based MDM2 ubiquitination luciferase reporter, 2 h; 0 = plate control, 100 = twice control, blank-subtracted | signal enhancement, % at 5 µM | 0.11% of 210,000 active;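 active means signal enhancement of 30% or more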;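 further: luminescence tracks abundance of the self-degrading MDM2-luciferase fusion protein; higher signal means inhibition of MDM2 E3 ligase activity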
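system = mammalian cells stably expressing self-ubiquitinating, self-degrading MDM2 E3–luciferase fusion | quantity = 2000 cells per well seeded | incubation = 4 h cell settling then 2 h compound exposure, 37 °C | signal = SteadyLite luminescence, 15 min reagent step | benchmarks = plate control and blank wells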
Cl transport mod = modulates chloride dependent transport by human KCC2 | B-score of Tl+ flux slope (higher = more flux/activation; lower = inhibition) at 10 µM | AID 1456 | 2.2% of 190,000 active | KCC2 cells, thallium flux FluoZin-2 fluorescence | Q9H2X9;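 active means thallium flux slope and its plate-corrected score both differing from the plate sample mean at a set confidence after two filtering rounds, in either direction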;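 further: slope of fluorescence scaled to starting intensity during 10 to 20 s after thallium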
KCC2 secondary = KCC2 (human) modulation, secondary assay; shares compounds with Cl transport mod; HEK293-KCC2, thallium flux, FluoZin2 fluorescence; hits give high values; normalised thallium flux (F/F0 slope) at 10 µM; 15% of 3,700 active;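 active means thallium flux slope above the same plate's solvent-only control mean plus 3 SD; inconclusive means the two replicate wells disagree; inactive means no significant difference from solvent-only control wells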
KCC2 bumet counter = thallium flux despite bumetanide block in KCC2 cells, secondary assay 3. 49% of 3,700 active. AID 1714. normalized thallium flux at 10 µM. HEK293-KCC2 + bumetanide/ouabain, thallium flux FluoZin2; hits give high values. shares compounds with Cl transport mod;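 active means thallium entry rate above the same plate's blocked-transporter control wells by more than 3 SD; inconclusive means the two repeat wells disagree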;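 further: raw slope of fluorescence over initial fluorescence between 10 and 20 s after thallium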
KCC2 sec2 = confirmation of human KCC2 transport modulators | shares compounds with Cl transport mod | HEK293-KCC2, thallium flux FluoZin2 fluorescence; actives lie on both sides; F/F0 rise rate, 10–20 s post-thallium | normalized thallium flux at 10 µM | 23% of 3,700 active | AID 1715;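 active means thallium flux slope more than 3 SD above or below the plate's solvent-only control mean, mostly below; inconclusive means the two repeat wells disagreed; inactive means no significant shift from solvent-only controls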;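 further: raw slope with 0.1% DMSO as baseline and bumetanide as block control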
HEK293 Tl flux = acts in parental HEK cells, KCC2 counter-screen; shares compounds with Cl transport mod; HEK293 parental cells, thallium flux FluoZin2, ouabain; baseline-ratio fluorescence slope, 10–20 s after thallium; thallium flux rate (normalised fluorescence) at 10 µM; 46% of 3,700 active; AID 1716;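 active means thallium flux rate significantly above the same plate's solvent-only control wells, beyond their mean plus 3 SD; inconclusive means the two replicate wells gave conflicting results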
KCC2 retest ouab = confirmation of human KCC2 modulators with ouabain. shares compounds with Cl transport mod. raw Tl+ flux slope (below DMSO = inhibition, above = activation) at 10 µM. AID 1717. HEK293-KCC2, thallium flux FluoZin2 fluorescence; bidirectional: low = inhibitor, high = activator. 48% of 3,700 active;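 active means thallium flux slope beyond 3 SD from same-plate DMSO control mean in most replicates, usually higher, sometimes lower; inconclusive means repeat tests gave conflicting results; inactive means no significant difference from controls in most replicates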;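 further: slope of initial-normalized fluorescence between seconds 10 and 20 after thallium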
HEK293 Tl flux2 = parental HEK flux effect, counter-screen 2; shares compounds with Cl transport mod; HEK293 parental, thallium flux FluoZin-2 fluorescence slope; thallium flux slope at 10 µM; 33% of 3,700 active; AID 1718;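 active means thallium flux slope above the same plate's solvent-control mean plus 3 SD in both duplicate wells; inconclusive means duplicate wells that disagreed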;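 further: run without ouabain in cells lacking the KCC2 cotransporter; slope of fluorescence scaled to its starting value between 10 and 20 s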
Starred values were filed as active, the others as inactive.

Cc1cc(NC(=O)COC(=O)C(Nc2ccc(C(F)(F)F)cc2Cl)C(C)C)no1 (stereo not given) was read as p97 ATPase inh 3, PKD1 inh 2, DTT redox prof 2, Mdm2 ligase inh -7, Cl transport mod -7.2*, KCC2 secondary 0.0077, KCC2 bumet counter 0.0036, KCC2 sec2 0.034, HEK293 Tl flux 0.007, KCC2 retest ouab 0.02 and HEK293 Tl flux2 0.0088.
`CC(C)(C)C(=O)/C=c1\[nH]c(=O)/c(=C\c2ccccc2F)s1` gave ROMK primary 0.93, p97 ATPase inh 4, PKD1 inh -4, DTT redox prof -3, Mdm2 ligase inh 15, Cl transport mod 18*, KCC2 secondary 0.0078, KCC2 bumet counter 0.024*, KCC2 sec2 0.038*, HEK293 Tl flux 0.015*, KCC2 retest ouab 0.032* and HEK293 Tl flux2 0.018*.
Screening CC1=NN(c2ccccc2)C(=O)/C1=C/c1ccc[nH]1 returned ROMK primary -7.4e-05, p97 ATPase inh 4, PKD1 inh -6, DTT redox prof 0, Mdm2 ligase inh 4 and Cl transport mod 0.088.
For CCn1nnc(NC(=S)NC(=O)c2ccc(-c3cccc(Cl)c3)o2)n1 the results were p97 ATPase inh 2, Mdm2 ligase inh -1, Cl transport mod 67*, KCC2 secondary inconclusive, KCC2 bumet counter 0.085*, KCC2 sec2 0.065*, HEK293 Tl flux 0.057*, KCC2 retest ouab 0.066* and HEK293 Tl flux2 0.054*.
For O=C(CSc1ccc(-c2ccccc2)nn1)Nc1ccc2c(c1)OCCO2 the results were ROMK primary -0.11, p97 ATPase inh -1, PKD1 inh -11, DTT redox prof 0, Cl transport mod -6.2*, KCC2 secondary 0.008, KCC2 bumet counter 0.0049, KCC2 sec2 0.022*, HEK293 Tl flux 0.0064, KCC2 retest ouab 0.014* and HEK293 Tl flux2 0.0097.
COCCNC(=O)C(c1ccc(O)cc1)N(C(=O)CCC(=O)Nc1nccs1)c1cccc(C)c1 (stereo not given) was read as ROMK primary 0.55, p97 ATPase inh -1, PKD1 inh -4, DTT redox prof 0, Mdm2 ligase inh 4 and Cl transport mod 1.1.
Screening CCOC(=O)c1c(NC(=S)Nc2ccccc2)sc2c1CCCCC2 returned ROMK primary -0.35, p97 ATPase inh 3, PKD1 inh -8, DTT redox prof 0 and Mdm2 ligase inh -5.
For CCOC(=O)c1c(C)nc(C)c(C(=O)OCC)c1-c1ccccc1 the results were ROMK primary -2.2, p97 ATPase inh -2, PKD1 inh -9, DTT redox prof 0, Mdm2 ligase inh 3, Cl transport mod -1, KCC2 secondary 0.0098, KCC2 bumet counter 0.0053, KCC2 sec2 0.032, HEK293 Tl flux 0.0061, KCC2 retest ouab 0.021 and HEK293 Tl flux2 0.0097.
`O=C1CSC(c2ccc([N+](=O)[O-])cc2)N1C1CCCCC1` (stereo not given) gave ROMK primary -0.55, p97 ATPase inh 3, PKD1 inh 1, DTT redox prof 0, Mdm2 ligase inh 24 and Cl transport mod -0.014.
`CCOc1ccccc1NC(=O)CSc1nccn1-c1ccccc1` gave p97 ATPase inh -1, PKD1 inh -3, DTT redox prof 0, Mdm2 ligase inh -6, Cl transport mod -4.8*, KCC2 secondary 0.017, KCC2 bumet counter inconclusive, KCC2 sec2 0.025*, HEK293 Tl flux 0.0046*, KCC2 retest ouab 0.013* and HEK293 Tl flux2 0.0071*.
Screening COc1ccccc1/C=N/NC(=S)NCc1ccco1 returned ROMK primary -0.19, p97 ATPase inh 2, Mdm2 ligase inh -7 and Cl transport mod 4.3.
`O=C(O)CCc1ccc(-c2ccc(Br)cc2)n1NC(=O)c1ccc([N+](=O)[O-])cc1` gave p97 ATPase inh -1, Mdm2 ligase inh 2 and Cl transport mod -0.16.
CN(C)c1ccc(/C=N/NC(=O)c2ccccc2O)o1 was read as p97 ATPase inh 2, PKD1 inh 6, DTT redox prof 9, Mdm2 ligase inh -39, Cl transport mod 5.1*, KCC2 secondary 0.01, KCC2 bumet counter inconclusive, KCC2 sec2 0.033, HEK293 Tl flux 0.011*, KCC2 retest ouab 0.02 and HEK293 Tl flux2 0.012.
Screening CCCCOC(=O)n1c(=O)oc2ccccc21 returned p97 ATPase inh 3, PKD1 inh -8, DTT redox prof 2, Mdm2 ligase inh -15, Cl transport mod -4.3*, KCC2 secondary 0.012*, KCC2 bumet counter 0.0058, KCC2 sec2 0.036, HEK293 Tl flux 0.0071, KCC2 retest ouab 0.021 and HEK293 Tl flux2 0.011.
Screening Cc1nc2c(-c3ccc(Cl)cc3)c(C)[nH]n2c(=O)c1Cc1ccccc1 returned ROMK primary -0.3, p97 ATPase inh 0, PKD1 inh -6, DTT redox prof 8, Mdm2 ligase inh -13, Cl transport mod 4.9*, KCC2 secondary 0.0066, KCC2 bumet counter 0.013*, KCC2 sec2 inconclusive, HEK293 Tl flux 0.012*, KCC2 retest ouab inconclusive and HEK293 Tl flux2 0.012*.
`O=C(NCCc1ccccc1)c1noc2c1CCCCC2` gave ROMK primary -0.26, p97 ATPase inh 3, PKD1 inh -3, DTT redox prof 0, Mdm2 ligase inh -30, KCC2 secondary 0.0078, KCC2 bumet counter 0.0067, KCC2 sec2 inconclusive, HEK293 Tl flux 0.0078, KCC2 retest ouab 0.019* and HEK293 Tl flux2 0.01.
Screening CCOc1ccccc1C1CC(c2ccc(F)cc2)Nc2nc(N)nn21 (stereo not given) returned p97 ATPase inh -5, PKD1 inh 1, DTT redox prof 0, Mdm2 ligase inh -10, Cl transport mod -3.4*, KCC2 secondary 0.0061, KCC2 bumet counter 0.0051, KCC2 sec2 0.027, HEK293 Tl flux 0.0078, KCC2 retest ouab 0.017 and HEK293 Tl flux2 0.011.

High-throughput results as filed in PubChem BioAssay.
